Columns and labels:
[1] = molecular target: T1, Microsomal triglyceride transfer protein large subunit (Homo sapiens, UniProt P55157); experiment: In vitro inhibitory activity against MTP using MTP transfer assay
T1 sequence (P55157 whole entry): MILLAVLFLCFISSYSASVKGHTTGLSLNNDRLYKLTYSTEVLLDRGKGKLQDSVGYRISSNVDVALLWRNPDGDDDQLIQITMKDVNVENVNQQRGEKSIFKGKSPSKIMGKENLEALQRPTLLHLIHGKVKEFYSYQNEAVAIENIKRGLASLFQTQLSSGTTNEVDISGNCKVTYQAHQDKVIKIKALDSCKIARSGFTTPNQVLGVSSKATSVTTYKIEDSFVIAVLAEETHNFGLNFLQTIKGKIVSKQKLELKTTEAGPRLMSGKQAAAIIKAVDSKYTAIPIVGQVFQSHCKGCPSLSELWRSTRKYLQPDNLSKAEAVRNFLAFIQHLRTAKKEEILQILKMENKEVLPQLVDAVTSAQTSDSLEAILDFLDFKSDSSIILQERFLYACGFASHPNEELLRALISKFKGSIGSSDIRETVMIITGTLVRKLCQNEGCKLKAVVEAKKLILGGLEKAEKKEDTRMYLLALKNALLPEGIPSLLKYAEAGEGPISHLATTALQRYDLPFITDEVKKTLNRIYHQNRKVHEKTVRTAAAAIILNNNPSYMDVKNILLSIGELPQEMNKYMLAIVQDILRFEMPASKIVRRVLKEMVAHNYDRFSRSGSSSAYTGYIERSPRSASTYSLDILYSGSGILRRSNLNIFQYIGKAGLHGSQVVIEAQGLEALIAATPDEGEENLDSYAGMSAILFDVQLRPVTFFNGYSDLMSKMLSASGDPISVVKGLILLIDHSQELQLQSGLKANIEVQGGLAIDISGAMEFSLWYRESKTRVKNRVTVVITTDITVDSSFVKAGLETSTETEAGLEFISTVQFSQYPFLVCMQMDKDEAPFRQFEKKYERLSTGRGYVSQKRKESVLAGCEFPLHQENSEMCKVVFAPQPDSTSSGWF

Rattus norvegicus [2] = experiment: Inhibition of total cholesterol in normolipidemic rats after 24 hr of 5 mg/kg oral dosing; no significant change; format: functional, organism-based; design: dose 5 mg/kg
Procedure, shortened: (§1)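 Overnight-fasted normolipidemic rats received a single oral dose in cornstarch vehicle. Blood was drawn at 2, 6 and 24 h post-dose and assayed for triglycerides and total cholesterol, with free access to food after the 6 h sample. Value is mean percent inhibition versus a separate vehicle-treated group, unpaired t test p < 0.05, NS = no significant change, N = 6.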

Rattus norvegicus [3] = experiment: Inhibition of total cholesterol in normolipidemic rats after 24 hr of 50 mg/kg oral dosing; no significant change; format: functional, organism-based; design: dose 50 mg/kg; procedure, shortened: as §1
Rattus norvegicus [4] = experiment: Inhibition of plasma triglycerides in normolipidemic rats after 2 hr of 5 mg/kg oral dosing; format: functional; procedure, shortened: as §1
Rattus norvegicus [5] = experiment: Inhibition of plasma triglycerides in normolipidemic rats after 2 hr of 50 mg/kg oral dosing; format: functional; procedure, shortened: as §1
Rattus norvegicus [6] = experiment: Inhibition of plasma triglycerides in normolipidemic rats after 6 h of 5 mg/kg oral dosing; format: functional; procedure, shortened: as §1
Rattus norvegicus [7] = experiment: Inhibition of plasma triglycerides in normolipidemic rats after 6 hr of 50 mg/kg oral dosing; format: functional; procedure, shortened: as §1
Rattus norvegicus [8] = experiment: Inhibition of total cholesterol in normolipidemic rats after 2 h of 5 mg/kg oral dosing; format: functional; procedure, shortened: as §1
Rattus norvegicus [9] = experiment: Inhibition of total cholesterol in normolipidemic rats after 2 hr of 50 mg/kg oral dosing; format: functional; procedure, shortened: as §1
Rattus norvegicus [10] = experiment: Inhibition of total cholesterol in normolipidemic rats after 6 hr of 5 mg/kg oral dosing; format: functional; procedure, shortened: as §1
Rattus norvegicus [11] = experiment: Inhibition of total cholesterol in normolipidemic rats after 6 hr of 50 mg/kg oral dosing; format: functional; procedure, shortened: as §1
Rattus norvegicus [12] = experiment: Inhibition of plasma triglycerides in normolipidemic rats after 24 hr of 5 mg/kg oral dosing; no significant change; format: functional, organism-based; design: dose 5 mg/kg; procedure, shortened: as §1
Rattus norvegicus [13] = experiment: Inhibition of plasma triglycerides in normolipidemic rats after 24 h of 50 mg/kg oral dosing; no significant change; format: functional, organism-based; design: dose 50 mg/kg; procedure, shortened: as §1
Rattus norvegicus [14] = experiment: Inhibition of total cholesterol in normolipidemic rats after 2 hr of 50 mg/kg oral dosing; no significant change; format: functional, organism-based; design: dose 50 mg/kg; procedure, shortened: as §1
Rattus norvegicus [15] = experiment: Inhibition of total cholesterol in normolipidemic rats after 6 h of […] mg/kg oral dosing; no significant change; format: functional, organism-based; design: dose 50 mg/kg
Rattus norvegicus [16] = experiment: Inhibition of plasma triglycerides in normolipidemic rats after 2 hr of 50 mg/kg oral dosing; no significant change; format: functional, organism-based; design: dose 50 mg/kg; procedure, shortened: as §1
Rattus norvegicus [17] = experiment: Inhibition of plasma triglycerides in normolipidemic rats after 24 hr of 50 mg/kg oral dosing; No significant change; format: functional, organism-based; design: dose 50 mg/kg; procedure, shortened: as §1
Rattus norvegicus [18] = experiment: Inhibition of plasma triglycerides in normolipidemic rats after 6 h of […] mg/kg oral dosing; no significant change; format: functional, organism-based; design: dose 50 mg/kg
Rattus norvegicus [19] = experiment: Inhibition of total cholesterol in normolipidemic rats after 24 hr of 50 mg/kg oral dosing; format: functional, organism-based; design: dose 50 mg/kg; procedure, shortened: as §1

| SMILES | IC50 [1] [nM] | NS (Rattus norvegicus [2]) | NS (Rattus norvegicus [3]) | Reduction (Rattus norvegicus [4]) [%] | Reduction (Rattus norvegicus [5]) [%] | Reduction (Rattus norvegicus [6]) [%] | Reduction (Rattus norvegicus [7]) [%] | Reduction (Rattus norvegicus [8]) [%] | Reduction (Rattus norvegicus [9]) [%] | Reduction (Rattus norvegicus [10]) [%] | Reduction (Rattus norvegicus [11]) [%] | NS (Rattus norvegicus [12]) | NS (Rattus norvegicus [13]) | NS (Rattus norvegicus [14]) | NS (Rattus norvegicus [15]) | NS (Rattus norvegicus [16]) | NS (Rattus norvegicus [17]) | NS (Rattus norvegicus [18]) | NS (Rattus norvegicus [19]) |
| --- | --- | --- | --- | --- | --- | --- | --- | --- | --- | --- | --- | --- | --- | --- | --- | --- | --- | --- | --- |
| COC(=O)N[C@@H]1Cc2ccc(NC(=O)c3cccc(C)c3-c3ccc(C(F)(F)F)cc3)cc2C1 | 70 | no significant change | no significant change | 85 | 78 | 71 | 74 | 33 | 27 | 45 | 43 | no significant change | no significant change |  |  |  |  |  |  |
| COC(=O)N[C@H]1Cc2ccc(NC(=O)c3cc(C)ccc3-c3ccc(C(F)(F)F)cc3)cc2C1 | 170 |  | no significant change |  |  |  |  |  |  |  |  |  |  | no significant change | no significant change | no significant change | no significant change | no significant change |  |
| COC(=O)NCCC1Cc2ccc(NC(=O)c3cccc(C)c3-c3ccc(C(F)(F)F)cc3)cc2C1 (configuration not stated) | 70 |  |  |  |  |  |  |  |  |  |  |  | no significant change | no significant change | no significant change | no significant change |  | no significant change | no significant change |
